The results in this text go back to paper PMC9007260 (Russian Journal of Organic Chemistry, 2022).

Marks after values point to notes of the source that are not given here.

The test system of assay [1] is coagulation in hemostasis. Description: Anticoagulant activity, activated partial thromboplastin time. The note with it: value (range), n = 6. The format is biochemical. An outline of the steps: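 APTT was measured turbidimetrically on a hemocoagulometer using centrifuged citrated blood. Change is given as percent of control with a range in parentheses, n = 6. Significance was tested against control and reference drugs at p ≤ 0.05 or p ≤ 0.001.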

Assay [2] has as its system collagen-induced platelet aggregation. Briefly: Collagen-induced platelet aggregation. The format is cell-based. Summed up: (§1)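 Citrated blood was centrifuged, and platelet aggregation was recorded on an aggregometer using a published method. Collagen induced the latent period; ADP induced maximum amplitude and aggregation rate. Changes are given as percent of control, n = 6. Significance was tested against control and reference drugs at p ≤ 0.05 or p ≤ 0.001.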

Assay [3] concerns ADP-induced platelet aggregation. Description: ADP-induced platelet aggregation. The note with it: pro-aggregation activity versus etamsylate. The format is cell-based. An outline of the steps: as §1

Consider `CC(=O)Oc1ccccc1C(=O)O` [Acetylsalicylic acid, reference compound], for which the “APTT (activated partial thromboplastin time)” value (“APTT” below) in assay [1] is listed as “+1.1 (0.5–1.9)^e percent of control”.
For `C[N+](C)(C)CC(=O)NN=C1C(=O)N(CCn2cnc3c(N)ncnc32)c2ccccc21.[Cl-]` [Compound 3a, 2-(2-{1-[2-(6-Amino-9H-purin-9-yl)ethyl]-2-oxo-2,3-dihydro-1H-indol-3-ylidene}hydrazinyl)-N,N,N-trimethyl-2-oxoethan-1-aminium chloride], in assay [1], the “APTT” value is “+3.7 (2.9–5.4)^e percent of control”.
Turning to `Cc1ccc2c(c1)C(=NNC(=O)C[N+](C)(C)C)C(=O)N2CCn1cnc2c(N)ncnc21.[Cl-]` [Compound 3b, 2-(2-{1-[2-(6-Amino-9H-purin-9-yl)ethyl]-5-methyl-2-oxo-2,3-dihydro-1H-indol-3-ylidene}hydrazinyl)-N,N,N-trimethyl-2-oxoethan-1-aminium chloride], the “APTT” value in assay [1] was “+6.5 (4.9–8.3)^c,e percent of control”.
As for `CCc1ccc2c(c1)C(=NNC(=O)C[n+]1ccccc1)C(=O)N2CCn1cnc2c(N)ncnc21.[Cl-]` [Compound 3c, 1-[2-(2-{1-[2-(6-Amino-9H-purin-9-yl)ethyl]-5-ethyl-2-oxo-2,3-dihydro-1H-indol-3-ylidene}hydrazinyl)-2-oxoethyl]pyridinium chloride], the “APTT” value in assay [1] is “+5.3 (4.1–9.6)^c,e percent of control”.
Regarding `Cc1ccc2c(c1)C(=NNC(=O)C[n+]1cccc(C)c1C)C(=O)N2CCn1cnc2c(N)ncnc21.[Br-]` [Compound 3d, 1-[2-(2-{1-[2-(6-Amino-9H-purin-9-yl)ethyl]-5-methyl-2-oxo-2,3-dihydro-1H-indol-3-ylidene}hydrazinyl)-2-oxoethyl]-2,3-dimethylpyridinium bromide], the “APTT” value in assay [1] is listed as “+2.5 (1.8–4.3)^e percent of control”.
With `Cn1c(=O)c2c(ncn2CCN2C(=O)C(=NNC(=O)C[N+](C)(C)C)c3ccccc32)n(C)c1=O.[Cl-]` [Compound 4a, 2-[2-(1-{2-[1,3-Dimethyl-2,6-dioxo-2,3-dihydro-1H-purin-7(6H)-yl]ethyl}-2-oxo-2,3-dihydro-1H-indol-3-ylidene)hydrazinyl]-N,N,N-trimethyl-2-oxoethan-1-aminium chloride], the “APTT” value in assay [1] is on record as “+8.4 (7.3–10.4)^c,e percent of control”.
For `Cc1ccc2c(c1)C(=NNC(=O)C[N+](C)(C)C)C(=O)N2CCn1cnc2c1c(=O)n(C)c(=O)n2C.[Cl-]` [Compound 4b, 2-[2-(1-{2-[1,3-Dimethyl-2,6-dioxo-2,3-dihydro-1H-purin-7(6H)-yl]ethyl}-5-methyl-2-oxo-2,3-dihydro-1H-indol-3-ylidene)hydrazinyl]-N,N,N-trimethyl-2-oxoethan-1-aminium chloride], in assay [2], the “Effect on latent period (in words)” value is on record as “without affecting the latent period”. Further, the “Platelet aggregation activity relative to etamsylate” value in assay [3] was “more than twofold”. In assay [1], the “APTT” value is “+7.3 (5.6–9.4)^c,e percent of control”.
For the molecule Sodium heparin [reference compound], the “APTT” value in assay [1] is listed as “+20.3 (19.7–21.4)^d percent of control”.
